Measurements as given in ChEMBL document CHEMBL1759942, “Synthesis and biological activity of 2-(bis((1,3,4-oxadiazolyl/1,3,4-thiadiazolyl)methylthio)methylene)malononitriles” (2011).
≈ marks a conversion by molar mass, not a printed value.

How the values were obtained:
Type in all cases: functional
[1] = test system: Klebsiella pneumoniae; test: Antibacterial activity against Klebsiella pneumoniae assessed as zone of inhibition at 200 ug/ml after 24 hrs by disc diffusion method; conditions: read-out: DIZ
Outline: (§1)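 Agar disc diffusion on nutrient agar plates pre-inoculated separately with each bacterium. Sterile 6 mm paper discs were moistened with compound solution in DMSO at 100 or 200 per disc and placed on the plates. Plates were incubated at 37 °C, and growth-inhibition zone diameter was measured after 24 h. Chloramphenicol served as the reference drug.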

[2] = test system: Aspergillus niger; test: Antifungal activity against Aspergillus niger assessed as zone of inhibition at 200 ug/ml after 48 hrs by disc diffusion method; conditions: read-out: DIZ
Outline: (§2)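 Fungi were grown on potato dextrose agar at 25 °C for 3 days, and spore suspensions were adjusted to 10⁶ spores/ml. In the disc diffusion test, inoculated plates received 6 mm paper discs moistened with compound in DMSO at 100 or 200 per disc. Plates were incubated at 37 °C, and inhibition zone diameter was read at 48 h. Ketoconazole was the standard.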

[3] = test system: Radical scavenging activity; test: Antioxidant activity against DPPH free radical scavenging activity at 100 uM after 20 mins by spectrophotometric analysis at pH 7.5
Outline: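 DPPH assay: compound solutions at 100 were added to DPPH at 100 in dioxane/methanol and held at ambient temperature for 20 min. Absorbance was read at 517 nm, and the test–control difference was expressed as percent DPPH radical scavenging.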

[4] = test system: Bacillus subtilis; test: Antibacterial activity against Bacillus subtilis assessed as zone of inhibition at 200 ug/ml after 24 hrs by disc diffusion method; conditions: read-out: DIZ; outline: as §1
[5] = test system: Fusarium solani; test: Antifungal activity against Fusarium solani assessed as zone of inhibition at 100 ug/ml after 48 hrs by disc diffusion method; conditions: read-out: DIZ; outline: as §2
[6] = test system: Escherichia coli; test: Antibacterial activity against Escherichia coli assessed as zone of inhibition at 200 ug/ml after 24 hrs by disc diffusion method; conditions: read-out: DIZ; outline: as §1
[7] = test system: Bacillus subtilis; test: Antibacterial activity against Bacillus subtilis assessed as zone of inhibition at 100 ug/ml after 24 hrs by disc diffusion method; conditions: read-out: DIZ; outline: as §1
[8] = test system: Curvularia lunata; test: Antifungal activity against Curvularia lunata assessed as zone of inhibition at 200 ug/ml after 48 hrs by disc diffusion method; conditions: read-out: DIZ; outline: as §2
[9] = test system: Curvularia lunata; test: Antifungal activity against Curvularia lunata assessed as zone of inhibition at 100 ug/ml after 48 hrs by disc diffusion method; conditions: read-out: DIZ; outline: as §2
[10] = test system: Staphylococcus aureus; test: Antibacterial activity against Staphylococcus aureus assessed as zone of inhibition at 100 ug/ml after 24 hrs by disc diffusion method; conditions: read-out: DIZ; outline: as §1
[11] = test system: Fusarium solani; test: Antifungal activity against Fusarium solani assessed as zone of inhibition at 200 ug/ml after 48 hrs by disc diffusion method; conditions: read-out: DIZ; outline: as §2
[12] = test system: Aspergillus niger; test: Antifungal activity against Aspergillus niger assessed as zone of inhibition at 100 ug/ml after 48 hrs by disc diffusion method; conditions: read-out: DIZ; outline: as §2
[13] = Antioxidant activity against nitric oxide scavenging activity at 100 uM after 120 mins by spectrophotometric analysis at pH 7.4
Outline: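 Nitric oxide scavenging: test compounds at 100 in dioxane/methanol were incubated at 25 °C for 120 min, with a solvent-only control. At intervals, 0.5 ml samples were mixed with an equal volume of Griess reagent (1% sulfanilamide, 0.1% N-naphthylethylenediamine dihydrochloride, 2% o-phosphoric acid). Absorbance of the azo chromophore was then measured.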

[14] = test system: Staphylococcus aureus; test: Antibacterial activity against Staphylococcus aureus assessed as zone of inhibition at 200 ug/ml after 24 hrs by disc diffusion method; conditions: read-out: DIZ; outline: as §1
[15] = test system: Escherichia coli; test: Antibacterial activity against Escherichia coli assessed as zone of inhibition at 100 ug/ml after 24 hrs by disc diffusion method; conditions: read-out: DIZ; outline: as §1
[16] = test system: Klebsiella pneumoniae; test: Antibacterial activity against Klebsiella pneumoniae assessed as zone of inhibition at 100 ug/ml after 24 hrs by disc diffusion method; conditions: read-out: DIZ; outline: as §1
[17] = test system: Aspergillus niger; test: Antifungal activity against Aspergillus niger after 48 hrs by microdilution method
Outline: (§3)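 MIC by microdilution susceptibility testing in tubes. Incubation was at 36 °C for 24 h (bacteria) or 48 h (fungi). MIC was recorded as the lowest compound concentration giving no turbidity, i.e. no visible growth. Chloramphenicol was the antibacterial reference and ketoconazole the antifungal standard.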

[18] = test system: Fusarium solani; test: Antifungal activity against Fusarium solani after 48 hrs by microdilution method; outline: as §3
[19] = test system: Curvularia lunata; test: Antifungal activity against Curvularia lunata after 48 hrs by microdilution method; outline: as §3
[20] = test system: Staphylococcus aureus; test: Antibacterial activity against Staphylococcus aureus after 24 hrs by microdilution method; outline: as §3
[21] = test system: Escherichia coli; test: Antibacterial activity against Escherichia coli after 24 hrs by microdilution method; outline: as §3
[22] = test system: Bacillus subtilis; test: Antibacterial activity against Bacillus subtilis after 24 hrs by microdilution method; outline: as §3
[23] = test system: Klebsiella pneumoniae; test: Antibacterial activity against Klebsiella pneumoniae after 24 hrs by microdilution method; outline: as §3

Structure (SMILES)	zone of inhibition at 200 µg/mL [1] [mm]	zone of inhibition at 200 µg/mL [2] [mm]	inhibition [3] [%]	zone of inhibition at 200 µg/mL [4] [mm]	zone of inhibition at 100 µg/mL [5] [mm]	zone of inhibition at 200 µg/mL [6] [mm]	zone of inhibition at 100 µg/mL [7] [mm]	zone of inhibition at 200 µg/mL [8] [mm]	zone of inhibition at 100 µg/mL [9] [mm]	zone of inhibition at 100 µg/mL [10] [mm]	zone of inhibition at 200 µg/mL [11] [mm]	zone of inhibition at 100 µg/mL [12] [mm]	inhibition [13] [%]	zone of inhibition at 200 µg/mL [14] [mm]	zone of inhibition at 100 µg/mL [15] [mm]	zone of inhibition at 100 µg/mL [16] [mm]	MIC [17] [µg/mL]	MIC [18] [µg/mL]	MIC [19] [µg/mL]	MIC [20] [µg/mL]	other results
CCOC(=O)CSC(SCC(=O)OCC)=C(C#N)C#N	8	12	46.3	14	13	9	12	15	12	10	15	9	45.8	14	7	–	–	–	–	–	–
Cc1ccc(-c2nnc(CSC(SCc3nnc(-c4ccc(C)cc4)o3)=C(C#N)C#N)o2)cc1	11	11	52.5	12	15	–	10	14	13	10	17	10	54.3	13	–	–	–	–	–	–	–
N#CC(C#N)=C(SCc1nnc(-c2ccc(Cl)cc2)o1)SCc1nnc(-c2ccc(Cl)cc2)o1	12	17	73.7	16	20	11	13	19	16	16	22	14	72.5	20	8	8	–	–	–	–	–
CC(=O)N1CCN(c2ccc(OCC3COC(Cn4ccnc4)(c4ccc(Cl)cc4Cl)O3)cc2)CC1 (stereo not given) [KETOCONAZOLE]	–	39	–	–	38	–	–	44	41	–	42	36	–	–	–	–	6.25 (≈ 11.8 µM)	12.5 (≈ 23.5 µM)	6.25 (≈ 11.8 µM)	–	–
N#CC(C#N)=C(SCc1nnc(-c2ccc(Cl)cc2)s1)SCc1nnc(-c2ccc(Cl)cc2)s1	25	29	30.2	32	30	26	30	34	32	32	32	26	29.4	35	25	23	100 (≈ 179 µM)	50 (≈ 89.4 µM)	50 (≈ 89.4 µM)	100 (≈ 179 µM)	MIC [21]: 200 µg/mL (≈ 357 µM); MIC [22]: 50 µg/mL (≈ 89.4 µM); MIC [23]: 200 µg/mL (≈ 357 µM)
O=C1O[C@H]([C@@H](O)CO)C(O)=C1O	–	–	95.3	–	–	–	–	–	–	–	–	–	94.9	–	–	–	–	–	–	–	–
O=C(N[C@H](CO)[C@H](O)c1ccc([N+](=O)[O-])cc1)C(Cl)Cl [CHLORAMPHENICOL]	45	–	–	41	–	44	38	–	–	35	–	–	–	39	40	42	–	–	–	6.25 (≈ 19.3 µM)	MIC [21]: 6.25 µg/mL (≈ 19.3 µM); MIC [22]: 6.25 µg/mL (≈ 19.3 µM); MIC [23]: 12.5 µg/mL (≈ 38.7 µM)
Cc1ccc(-c2nnc(CSC(SCc3nnc(-c4ccc(C)cc4)s3)=C(C#N)C#N)s2)cc1	22	21	21.6	24	23	24	19	26	25	19	25	18	22.3	25	17	18	–	–	–	–	–
N#CC(C#N)=C(SCc1nnc(-c2ccccc2)o1)SCc1nnc(-c2ccccc2)o1	12	14	63.5	16	18	10	12	17	15	12	21	12	65.4	14	8	9	–	–	–	–	–
N#CC(C#N)=C(SCc1nnc(-c2ccccc2)s1)SCc1nnc(-c2ccccc2)s1	24	24	26.3	27	25	24	23	28	26	24	28	21	25.8	26	21	23	100 (≈ 204 µM)	100 (≈ 204 µM)	100 (≈ 204 µM)	200 (≈ 408 µM)	MIC [21]: 200 µg/mL (≈ 408 µM); MIC [22]: 100 µg/mL (≈ 204 µM); MIC [23]: 200 µg/mL (≈ 408 µM)
